# Experimental data taken from ChEMBL document CHEMBL4038325, “Opioid Receptor Modulators with a Cinnamyl Group” (J Med Chem, 2017).
# Activity calls are given as the source filed them. The calls are words filed in the database; no cut-off is given here.
# Key:
# Mu-type opioid receptor [1] = target: T1, Mu-type opioid receptor (Homo sapiens, UniProt P35372); details: HEK-293T, at 10 µM
# [2] = target: T2, Kappa-type opioid receptor (Homo sapiens, UniProt P41145); experiment: Agonist activity at recombinant human KOR expressed in HEK293T cells assessed as inhibition of forskolin-stimulated cAMP level preincubated for 15 to 20 mins followed by forskolin addition by GloSensor assay; type: functional, cell-based; details: for inhibition: HEK-293T
# T2 sequence (P41145 whole entry): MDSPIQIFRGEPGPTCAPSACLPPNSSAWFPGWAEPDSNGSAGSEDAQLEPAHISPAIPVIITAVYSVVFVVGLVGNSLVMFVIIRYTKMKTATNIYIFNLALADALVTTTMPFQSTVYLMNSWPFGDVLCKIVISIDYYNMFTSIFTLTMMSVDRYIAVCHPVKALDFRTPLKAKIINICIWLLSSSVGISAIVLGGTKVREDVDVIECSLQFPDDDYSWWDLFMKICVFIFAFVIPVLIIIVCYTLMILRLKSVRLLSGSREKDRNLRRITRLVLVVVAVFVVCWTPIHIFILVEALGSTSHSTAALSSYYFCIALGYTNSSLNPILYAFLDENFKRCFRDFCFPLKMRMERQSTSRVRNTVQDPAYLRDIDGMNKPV
# In short: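 HEK293T transiently transfected with hKOR plus GloSensor-22F plasmid. Compounds (10 µM to 10 pM, triplicate) added for 15-20 min at 37°C, then forskolin added (final 10 µM). Luminescence of live cells normalized to % forskolin-alone control. IC50 from non-linear regression; two independent experiments.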
# [3] = target: T2, Kappa-type opioid receptor; details: HEK-293T, at 10 µM
# Mu-type opioid receptor [4] = target: T1, Mu-type opioid receptor; experiment: Agonist activity at recombinant human MOR expressed in HEK293T cells assessed as inhibition of forskolin-stimulated cAMP level at 10 uM preincubated for 15 to 20 mins followed by forskolin addition by GloSensor assay relative to control; type: functional, cell-based; details: HEK-293T
# In short: (§1)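 HEK293T transiently co-transfected (calcium phosphate) with DOR or MOR plus pGloSensor-22F. Cells were loaded with luciferin in HBSS/20 mM HEPES pH 7.4 for 90 min, then given compound in triplicate for 15-20 min at 37°C. Forskolin added (final 10 µM); luminescence read. cAMP signal normalized to forskolin-alone control.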
# [5] = target: T2, Kappa-type opioid receptor; details: HEK-293T, at 10 µM; remark: listed apart in the source
# D(2) dopamine receptor [6] = target: T3, D(2) dopamine receptor (Homo sapiens, UniProt P14416); experiment: Agonist activity at dopamine D2 receptor (unknown origin) at 10 uM
# T3 sequence (P14416 whole entry): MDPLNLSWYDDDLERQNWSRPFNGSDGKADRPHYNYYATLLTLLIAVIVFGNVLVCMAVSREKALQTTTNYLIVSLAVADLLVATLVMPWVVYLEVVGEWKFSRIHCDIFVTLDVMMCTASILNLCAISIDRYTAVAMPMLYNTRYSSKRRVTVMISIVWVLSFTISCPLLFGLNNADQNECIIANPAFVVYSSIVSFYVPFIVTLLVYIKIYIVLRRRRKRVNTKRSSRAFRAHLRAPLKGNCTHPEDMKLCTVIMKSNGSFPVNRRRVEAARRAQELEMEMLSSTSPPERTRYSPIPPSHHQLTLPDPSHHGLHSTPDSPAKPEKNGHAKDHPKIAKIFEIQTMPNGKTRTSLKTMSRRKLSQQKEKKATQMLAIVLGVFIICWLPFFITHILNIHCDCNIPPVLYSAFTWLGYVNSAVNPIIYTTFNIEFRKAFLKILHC
# In short: (§2)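 Primary screen, agonist and antagonist modes, each receptor tested separately. Compounds at 10 µM in triplicate; response taken as % inhibition or stimulation relative to control. Compounds giving at least 50% effect were then run over 10 µM to 10 pM to obtain EC50/IC50.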
# [7] = target: Delta-type opioid receptor (Homo sapiens) (UniProt P41143); experiment: Antagonist activity at recombinant human DOR expressed in HEK293T cells assessed as reduction in DADLE-induced inhibition of forskolin-stimulated cAMP level at 10 uM preincubated for 15 to 20 mins followed by DADLE and forskolin addition by GloSensor assay relative to control; type: functional, cell-based; details: HEK-293T
# Delta-type opioid receptor (Homo sapiens), sequence (P41143 whole entry): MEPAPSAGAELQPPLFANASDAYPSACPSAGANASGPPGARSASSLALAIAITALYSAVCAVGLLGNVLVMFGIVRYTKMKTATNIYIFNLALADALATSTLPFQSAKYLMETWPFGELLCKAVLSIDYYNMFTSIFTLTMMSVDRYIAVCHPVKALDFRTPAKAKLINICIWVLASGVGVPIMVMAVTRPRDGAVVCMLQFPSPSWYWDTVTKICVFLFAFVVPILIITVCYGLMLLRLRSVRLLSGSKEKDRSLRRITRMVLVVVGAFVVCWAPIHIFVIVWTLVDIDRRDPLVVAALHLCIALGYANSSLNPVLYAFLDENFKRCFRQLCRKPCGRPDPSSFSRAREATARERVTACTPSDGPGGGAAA
# In short: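 HEK293T transiently expressing DOR plus GloSensor-22F were given compound in triplicate for 15-20 min at 37°C. DADLE (1 µM) was then added, followed by forskolin (10 µM); luminescence read. Signal normalized to % control (agonist + forskolin).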
# D(2) dopamine receptor [8] = target: T3, D(2) dopamine receptor; experiment: Antagonist activity at dopamine D2 receptor (unknown origin) at 10 uM
# In short: as §2
# Mus musculus [9] = experiment: Analgesic activity in C57BL/6J mouse assessed as tail withdrawal latency at 10 mg/kg measured after 30 mins in presence of KOR antagonist norBNI by tail flick test; type: functional, organism-based
# In short: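 Male C57BL/6J mice (5-6/group) received norBNI 10 mg/kg i.p. 30 min before test compound at 10 mg/kg i.p. Tail withdrawal latency in 52 ± 0.5°C water was measured at the 30 min time point, three readings, by a blinded observer.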
# [10] = target: Histamine H1 receptor (Homo sapiens) (UniProt P35367); experiment: Antagonist activity at histamine H1 receptor (unknown origin) at 10 uM
# Histamine H1 receptor (Homo sapiens), sequence (P35367 whole entry): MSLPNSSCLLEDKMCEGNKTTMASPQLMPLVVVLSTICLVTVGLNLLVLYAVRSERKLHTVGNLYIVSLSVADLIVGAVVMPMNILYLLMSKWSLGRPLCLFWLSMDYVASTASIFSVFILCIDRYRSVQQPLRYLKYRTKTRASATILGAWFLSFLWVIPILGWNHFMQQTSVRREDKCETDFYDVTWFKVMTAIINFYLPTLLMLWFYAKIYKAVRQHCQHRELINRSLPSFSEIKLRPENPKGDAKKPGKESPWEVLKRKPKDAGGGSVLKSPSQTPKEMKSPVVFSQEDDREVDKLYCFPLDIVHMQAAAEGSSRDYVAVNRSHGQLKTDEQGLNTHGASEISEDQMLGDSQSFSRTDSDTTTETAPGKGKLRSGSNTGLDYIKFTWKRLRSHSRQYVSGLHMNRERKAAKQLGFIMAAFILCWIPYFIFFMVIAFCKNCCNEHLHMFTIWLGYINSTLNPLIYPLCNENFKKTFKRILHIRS
# In short: as §2
# [11] = target: Histamine H1 receptor (Homo sapiens) (UniProt P35367); experiment: Agonist activity at histamine H1 receptor (unknown origin) at 10 uM
# In short: as §2
# Mus musculus [12] = experiment: Analgesic activity in C57BL/6J mouse assessed as tail withdrawal latency at 10 mg/kg by tail flick test; type: functional, organism-based
# In short: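 Male C57BL/6J mice, 6-8 weeks, 22-25 g; 5-6 per group. Dosed 10 mg/kg i.p. Distal third of tail immersed in 52 ± 0.5°C water; latency recorded three times per time point by a blinded observer. Latency expressed as % of baseline taken 15 min before dosing, followed over time; area under curve also calculated.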
# [13] = target: Delta-type opioid receptor (Homo sapiens) (UniProt P41143); experiment: Agonist activity at recombinant human DOR expressed in HEK293T cells assessed as inhibition of forskolin-stimulated cAMP level at 10 uM preincubated for 15 to 20 mins followed by forskolin addition by GloSensor assay relative to control; type: functional, cell-based; details: HEK-293T
# In short: as §1
# Mu-type opioid receptor [14] = target: T1, Mu-type opioid receptor; type: functional, cell-based, HEK-293T
# T1 sequence (P35372 whole entry): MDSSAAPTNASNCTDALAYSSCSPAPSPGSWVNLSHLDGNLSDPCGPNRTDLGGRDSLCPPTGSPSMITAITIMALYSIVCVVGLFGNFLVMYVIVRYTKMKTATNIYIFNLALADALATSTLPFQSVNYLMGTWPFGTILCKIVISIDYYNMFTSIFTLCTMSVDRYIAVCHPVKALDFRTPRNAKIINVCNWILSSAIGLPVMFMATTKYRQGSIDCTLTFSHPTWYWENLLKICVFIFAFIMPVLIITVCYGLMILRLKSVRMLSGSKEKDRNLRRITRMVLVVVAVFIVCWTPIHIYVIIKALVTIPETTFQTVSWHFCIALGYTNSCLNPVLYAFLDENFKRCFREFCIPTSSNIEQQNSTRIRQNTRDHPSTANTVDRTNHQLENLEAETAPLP
Structure (SMILES),inhibition (Mu-type opioid receptor [1]),inhibition [2],inhibition [3],inhibition (Mu-type opioid receptor [4]),inhibition [5],inhibition [7],inhibition [13],further results
COc1ccccc1N1CCN(C/C(=C\c2ccccc2)C(=O)NCC(=O)O)CC1,inactive,inactive,inactive,inactive,–,–,–,–
Cc1cccc(Oc2ccc(C(=O)N[C@H](CN3CCN(c4cccc(O)c4)[C@@H](C)C3)C(C)C)cc2)c1,–,–,Active,–,–,–,–,–
O=C(O)CNC(=O)C(Cc1ccccc1)CN1CCN(c2ccccc2)CC1 (stereo not given),inactive,–,inactive,inactive,inactive,–,–,–
COc1ccccc1N1CCN(CCC(C(=O)N(C)C)(c2ccccc2)c2ccccc2)CC1,–,–,–,Active,–,–,–,–
O=C(O)/C(=C/c1ccccc1)CN1CCN(c2cccc(Cl)c2Cl)CC1,inactive,–,–,inactive,–,inactive,inactive,Activity (D(2) dopamine receptor [6]): Not Active; inhibition (INH) (D(2) dopamine receptor [8]): Not Active; Activity (Mus musculus [9]): inactive; inhibition [10]: inactive; Activity [11]: inactive; Activity (Mus musculus [12]): Dose-dependent effect; IC50 ([2]; read-out: IC50): 800 nM; IC50 ([2]; read-out: pIC50 (converted)): 716 to 813 nM
CC(C)C[C@H](NC(=O)/C(=C/c1ccccc1)CN1CC[C@@](C)(c2cccc(O)c2)[C@@H](C)C1)C(=O)O,50%,–,inactive,–,inactive,inactive,inactive,IC50 (Mu-type opioid receptor [14]; read-out: IC50): 780 nM; IC50 (Mu-type opioid receptor [14]; read-out: pIC50 (converted)): 782 to 794 nM
COc1ccccc1N1CCN(CC(Cc2ccccc2)C(=O)NCC(=O)O)CC1 (stereo not given),inactive,–,inactive,inactive,inactive,–,–,–
CCC(C)C(NC(=O)/C(=C/c1ccccc1)CN1CC[C@@](C)(c2cccc(O)c2)[C@@H](C)C1)C(=O)O (stereo not given in full),50%,–,inactive,–,inactive,inactive,inactive,IC50 (Mu-type opioid receptor [14]; read-out: IC50): 1600 nM; IC50 (Mu-type opioid receptor [14]; read-out: pIC50 (converted)): 1600 to 1620 nM
C[C@H]1CN(C[C@H](Cc2ccccc2)C(=O)NCC(=O)O)CC[C@@]1(C)c1cccc(O)c1,50%,–,inactive,–,inactive,inactive,inactive,–
CC1(c2cccc(O)c2)CCN(C/C(=C\c2ccccc2)C(=O)O)CC1,50%,–,inactive,–,inactive,inactive,inactive,IC50 (Mu-type opioid receptor [14]; read-out: IC50): 18 nM; IC50 (Mu-type opioid receptor [14]; read-out: pIC50 (converted)): 18.6 to 76.6 nM
COc1ccc(N2CCN(C/C(=C\c3ccccc3)C(=O)NCC(=O)O)CC2)cc1,inactive,inactive,inactive,inactive,–,–,–,–
O=C(O)CNC(=O)C(Cc1ccccc1)CN1CCN(c2ccccc2O)CC1 (stereo not given),inactive,–,inactive,inactive,inactive,–,–,–
O=C(O)CNC(=O)/C(=C/c1ccccc1)CN1CCN(c2cccc(O)c2)CC1,–,–,inactive,–,–,–,–,–
CCCC(NC(=O)/C(=C/c1ccccc1)CN1CC[C@@](C)(c2cccc(O)c2)[C@@H](C)C1)C(=O)O (stereo not given in full),50%,–,inactive,–,inactive,inactive,inactive,IC50 (Mu-type opioid receptor [14]; read-out: IC50): 2320 nM; IC50 (Mu-type opioid receptor [14]; read-out: pIC50 (converted)): 2320 to 2340 nM
CCCC(NC(=O)/C(=C/c1ccccc1)CN1CCN(c2ccc(O)cc2)CC1)C(=O)O (stereo not given),inactive,inactive,inactive,inactive,–,–,–,–
COc1cccc(N2CCN(C/C(=C\c3ccccc3)C(=O)NCC(=O)O)CC2)c1,inactive,inactive,inactive,inactive,–,–,–,–
CC(C)[C@H](NC(=O)/C(=C/c1ccccc1)CN1CCN(c2ccc(Cl)cc2)CC1)C(=O)O,inactive,–,–,inactive,–,inactive,inactive,Activity (D(2) dopamine receptor [6]): Not Active; inhibition (INH) (D(2) dopamine receptor [8]): Not Active; Activity (Mus musculus [9]): inactive; inhibition [10]: inactive; Activity [11]: inactive; Activity (Mus musculus [12]): Dose-dependent effect; IC50 ([2]; read-out: IC50): 910 nM; IC50 ([2]; read-out: pIC50 (converted)): 910 to 948 nM
CCC(C)C(NC(=O)/C(=C/c1ccccc1)CN1CCN(c2ccc(O)cc2)CC1)C(=O)O (stereo not given),inactive,inactive,inactive,inactive,–,–,–,–
O=C(O)CNC(=O)/C(=C/c1ccccc1)CN1CCN(c2ccc(O)cc2)CC1,inactive,inactive,inactive,inactive,–,–,–,–
COc1ccc(N2CCN(CC(Cc3ccccc3)C(=O)NCC(=O)O)CC2)cc1 (stereo not given),inactive,–,inactive,inactive,inactive,–,–,–
CC(C)[C@H](NC(=O)/C(=C/c1ccccc1)CN1CCN(c2ccc(O)cc2)CC1)C(=O)O,inactive,inactive,inactive,inactive,–,–,–,–
CCOC(=O)C(NC(=O)/C(=C/c1ccccc1)CN1CCN(c2nsc3ccccc23)CC1)C(C)C (stereo not given),inactive,–,–,inactive,–,inactive,inactive,Activity (D(2) dopamine receptor [6]): Not Active; inhibition (INH) (D(2) dopamine receptor [8]): Not Active; inhibition [10]: inactive; Activity [11]: inactive; IC50 ([2]; read-out: IC50): 1800 nM; IC50 ([2]; read-out: pIC50 (converted)): 1910 to 1980 nM
CC(C)C[C@H](NC(=O)/C(=C/c1ccccc1)CN1CCN(c2ccc(O)cc2)CC1)C(=O)O,inactive,inactive,inactive,inactive,–,–,–,–
CC(C)[C@H](NC(=O)/C(=C/c1ccccc1)CN1CC[C@@](C)(c2cccc(O)c2)[C@@H](C)C1)C(=O)O,50%,–,inactive,–,inactive,inactive,inactive,IC50 (Mu-type opioid receptor [14]; read-out: IC50): 650 nM; IC50 (Mu-type opioid receptor [14]; read-out: pIC50 (converted)): 658 to 661 nM
